# High-throughput results (PubChem)
# An excerpt weighted towards active compounds, which were near 3.5% of everything screened.
# MEKK2 WT-MEK5 – modulators of MEK5 binding to wildtype MEKK2, primary screen, biochemical, multiplex bead flow cytometry, Alexa488-MEK5. Mitogen-activated protein kinase kinase kinase 2 (Homo sapiens), Q9Y2U5. Alexa488-MEK5 binding to MEKK2 WT; actives lie on both sides. binding response (% of control), % at 10 µM. 1.1% of 290,000 active; in the data active means binding response below about 67% or above about 130%
# ABCG2 inh – ABCG2 efflux pump inhibitors, primary screen, multiplex with ABCB1, IgMXP3 cells, flow cytometry; Broad substrate specificity ATP-binding cassette transporter ABCG2 (Homo sapiens), Q9UNQ0; JC-1 efflux; inhibition, % at 6.6 µM; 0.1% of 190,000 active;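 active means inhibition above 80%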
#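 Test system: IgMXP3 (ABCG2) plus far-red-tagged CCRF-Adr (ABCB1) cells. Reagent: JC-1 dye as substrate. Timing: 10 min exposure at 25 °C with rotation, no wash. Measured by: flow cytometric JC-1 green MFI at 530 nm. Read-out: percent efflux inhibition, scaled nicardipine 100% to DMSO 0%. Control set: nicardipine and DMSO wells.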
# ABCB1 inh – ABCB1 efflux pump inhibitors, primary screen, cell-based, multiplex, flow cytometry, ABCG2 counter-screen; CCRF-Adr cells, JC-1 efflux; inhibition, % at 6.6 µM; 0.067% of 190,000 active; AID 1326, 2008; in the data active means inhibition above about 40%;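 further: higher value means more JC-1 retained so stronger ABCB1 efflux block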
# MEKK3 PB1 HTS – modulators of MEKK3-MEK5 PB1 binding, primary screen, biochemical, wildtype MEKK3, multiplex bead flow cytometry, Alexa488-MEK5. bead-based flow cytometry, Alexa488-MEK5 binding to MEKK3; actives lie on both sides; 0 = blocked by unlabeled MEK5, 100 = vehicle. 1.4% of 290,000 active. binding response (% of control), % at 10 µM;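 active means binding response more than 3 SD above or below the average of its plate-row segment, actives on both sides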;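 further: Alexa488 bead fluorescence after subtracting the streptavidin-only scavenger bead signal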
# MEKK2 mut-MEK5 – MEK5 binding signal on mutant MEKK2 PB1, primary screen, biochemical, multiplex bead flow cytometry, Alexa488-MEK5; percent response, % at 10 µM; 0.35% of 290,000 active; AID 1530, 2009; Alexa488-MEK5 binding to MEKK2 mutant; in the data active means percent response above about 24%, passing the limit was not always enough
# WT yeast gro inh – growth inhibition of WT strain, primary screen, mitochondrial fusion inhibitor project, WT and mutant strains, chemical genetic; 2.1% of 190,000 active; inhibition, % at 10 µM; mitochondrial fusion phenotypic screen; AID 1362, 2008; in the data active means inhibition above about 58%; tested in S. cerevisiae
# MEKK2wt confirm – modulators of MEK5 binding to wildtype MEKK2, confirmation, biochemical, single concentration, multiplex bead flow cytometry. shares compounds with MEKK3 PB1 HTS. Alexa488-MEK5 binding to MEKK2 WT; actives lie on both sides. binding response (% of control), % at 10 µM. 2.4% of 5,900 active. AID 1892, 2009; in the data active means binding response below about 16% or above about 210%; inactive means in between
# MEKK2mut-MEK5 – mutant MEKK2 PB1-MEK5 binding signal retest – biochemical, single concentration, multiplex bead flow cytometry, confirmation; shares compounds with MEKK3 PB1 HTS; Alexa488-MEK5 binding to MEKK2 mutant; percent response, % at 10 µM; 2% of 5,900 active; AID 1893, 2009; in the data active means percent response mostly above about 71%, no sharp cut-off; inactive means mostly below about 38%;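 further: higher means compound restores mutant binding toward wildtype level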
# MEKK3-MEK5 inh – MEKK3 wild-type PB1 binding to MEK5, inhibitors, confirmation, biochemical, bead multiplex flow cytometry, single concentration, wildtype. shares compounds with MEKK3 PB1 HTS. Alexa488-MEK5 binding to MEKK3; stronger effect = lower value. 1.8% of 5,900 active. binding response (% of control), % at 10 µM. AID 1894, 2009;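 active means binding response below 72% of control, or above a set upper limit, though filed actives all read lower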
# Numbers stand for hits; i = inactive; nt = no result shown; [ ] = dose if it differs, or a comment.
SMILES,MEKK2 WT-MEK5,ABCG2 inh,ABCB1 inh,MEKK3 PB1 HTS,MEKK2 mut-MEK5,WT yeast gro inh,MEKK2wt confirm,MEKK2mut-MEK5,MEKK3-MEK5 inh
COc1ccc(C(=O)NNC(=O)CCn2nnc(-c3ccc(Cl)cc3)n2)cc1OC,i,i,i,i,i,i,nt,nt,nt
COc1ccccc1N1CCN(C(=O)c2ccc(CSc3ccccc3)cc2)CC1,i,i,i,128.0,i,61.4,i,i,i
CN(C)CCN(Cc1ccco1)C(=O)c1cc2c(Cl)nc3ccccc3c2s1,i,i,i,i,i,i,nt,nt,nt
CCN(CC)CCN1c2ccccc2Sc2ccc3ccccc3c21,136,nt,nt,i,i,nt,i,i,i
CC(C)CCNC(=O)C1CCN(S(=O)(=O)c2ccc(-n3cnnn3)cc2)CC1,i,nt,nt,i,i,nt,nt,nt,nt
CCCn1c(SC(C)C(=O)NCC2CCCO2)nc2sc(CC)cc2c1=O (stereo not drawn),i,nt,nt,i,i,nt,nt,nt,nt
COc1cc(C(=O)Nc2cccc(-c3nnc(-c4ccco4)o3)c2)ccc1OC(C)=O,i,i,i,i,i,i,nt,nt,nt
Cn1ccnc1Sc1cc(NCCCO)c([N+](=O)[O-])c2nonc12,i,i,i,132,i,i,i,i,i
O=C(CSc1nnc(-c2ccccc2)o1)c1ccc2c(c1)OCCO2,i,i,i,80.0[inhibitor],i,i,i,i,i
CCOCCCNC(=O)CCn1nc(-c2ccc(Cl)cc2)ccc1=O,i,nt,nt,i,i,nt,nt,nt,nt
Cc1cc(C(=O)NCCCN2CCN(c3cc(Cl)ccc3C)CC2)n(-c2ccccc2)n1,139,i,i,i,i,i,i,i,i
Cc1ccc(NC(=O)CNC(=O)c2ccc(C)o2)cc1,46[inhibitor],nt,nt,29[inhibitor],i,nt,i,i,i
NNC(=O)c1cc(-c2ccc(N)cc2)nc2ccc(Br)cc12,i,nt,nt,i,i,nt,nt,nt,nt
Cn1c(CC(=O)Nc2ccc(F)cc2)c(Sc2ccccc2)c2ccccc21,i,i,i,i,54,i,i,i,i
CC1=C(C(=O)OC(C)C)C(C2CC=CCC2)NC(=O)N1 (stereo not drawn),-4.0[inhibitor],i,i,0.0[inhibitor],i,i,i,i,i
O=C(COc1ccc(C2SCCS2)cc1)Nc1ccc(Cl)cc1,i,nt,nt,72[inhibitor],i,nt,i,i,i
Nc1n[nH]c(-c2ccc(F)cc2)n1,i,i,i,i,i,i,nt,nt,nt
COc1ccc(-c2nc(C#N)c(N3CCOCC3)o2)cc1OC,i,i,i,77.0[inhibitor],i,i,i,i,i
CCC1(C)Cc2c(C#N)c(N)sc(=S)c2CO1 (stereo not drawn),60[inhibitor],i,i,i,i,i,i,i,i
Cn1c(SCC(=O)Nc2nccs2)nnc1-c1ccccn1,i,nt,nt,i,i,nt,nt,nt,nt
CCc1cccc(CC)c1N(COC)C(=O)Cn1nnc2ccccc21,nt,i,i,nt,nt,i,nt,nt,nt
Cc1cccc2c1c1ccc3c(c1n2C)C(=O)C=CC3=O,i,nt,nt,i,i,nt,nt,nt,nt
Cc1ccc2c(Cl)cc(Cl)c(OCC(=O)O)c2n1,i,i,i,129,i,i,i,i,i
c1ccc(Nc2nc(Nc3ccccc3)nc(N3CCNCC3)n2)cc1,154.0,nt,nt,i,i,nt,i,i,i
CCC1(c2ccc(Cl)cc2)NC(=S)N(c2ccc(C)c(C)c2)N1 (stereo not drawn),i,nt,nt,i,i,nt,nt,nt,nt
SMILES,MEKK2 WT-MEK5,ABCG2 inh,ABCB1 inh,MEKK3 PB1 HTS,MEKK2 mut-MEK5,WT yeast gro inh,MEKK2wt confirm,MEKK2mut-MEK5,MEKK3-MEK5 inh
COc1ccccc1N1CCN(C(=O)c2ccc3[nH]c4c(c3c2)CCCC4)CC1,i,i,i,145.0,i,i,i,i,i
CCn1c(SCC(=O)NCC(=O)Nc2ccc(F)cc2)nnc1-c1cccs1,-4.0[inhibitor],i,i,0.0[inhibitor],i,i,i,i,i
Cc1cc(OCCOc2cccc3cccnc23)cc(C)c1Cl,i,i,i,i,i,nt,nt,nt,nt
CCOC(=O)c1sc(NC(=O)c2cc3n(n2)C(C(F)(F)F)CC(c2ccccc2)N3)c(C(=O)OCC)c1C (stereo not drawn),i,i,i,81.0[inhibitor],i,i,i,i,i
CSc1cccc(NC(=S)Nc2ccc(F)cc2)c1,i,nt,nt,i,i,nt,nt,nt,nt
CC(C)C[C@H]1CN=C(Nc2ccccc2)N1CCCC1CCCCC1,i,nt,nt,i,24,nt,i,i,i
CN1CCN(NC(=O)c2cccc(C(F)(F)F)c2)CC1,i,nt,nt,i,i,nt,nt,nt,nt
Brc1ccc(-c2nnc3ccc(N4CCN(c5ccccc5)CC4)nn23)cc1,-1.0[inhibitor],i,i,0.0[inhibitor],i,i,i,i,i
Cc1cc2cc(CN(CC3CCCO3)C(=S)NCc3ccco3)c(=O)[nH]c2cc1C (stereo not drawn),i,i,i,147.0,i,i,i,i,i
Cc1ccc(-n2[nH]c(C)c(C=Nc3ccc(S(=O)(=O)Nc4nccs4)cc3)c2=O)cc1,i,i,i,i,i,i,nt,nt,nt
